Measurements of several laboratories.
Lines come from different studies, so protocols differ.
Target: Cyclin-dependent kinase-like 3 (CDKL3, Homo sapiens, UniProt Q8IVW4)

SMILES	assay	setting	remaining binding [%]
COc1ncc2cc3ccccc3nc2c1C#N	binding, competition with immobilised ligand	5 µM	85
Cc1cc(NC(=O)c2cccc(S(F)(F)(F)(F)F)c2)cc(-n2ccn3nc(-c4cccnc4)cc23)c1	cell-free assay, competition with immobilised ligand	1 µM	100
COc1ccnn2ncc(-c3ccnc(N(C)C)n3)c12	binding	1 µM	94
O=C(c1ccc(Nc2nccc(-c3cc4ccccc4s3)n2)cc1)N1CCC(N2CCCC2)CC1	binding, competition with immobilised ligand	1 µM	58
F[C@@H]1CCN(c2nccc(-c3cnn4ncccc34)n2)C1	binding	1 µM	100
O=C(NCC1CCOCC1)c1n[nH]cc1NC(=O)c1c(F)cccc1F	binding, competition with immobilised ligand	1 µM	100
CO[C@@H](C)c1c(Nc2ccc([C@H](N(C)C(=O)C3CCS(=O)(=O)CC3)C(F)(F)F)cc2)cnc2cc(Cl)nn12	cell-free assay, competition with immobilised ligand	1 µM	73
N[C@H]1CCN(c2nccc(-c3cnn4ncccc34)n2)C1	binding	1 µM	100
O=C(c1ccc(Nc2ncc(Cl)c(-c3ccc(Cl)s3)n2)cc1)N1CCC(N2CCCC2)CC1	binding, competition with immobilised ligand	1 µM	39
COc1cnc(Nc2cccc(S(N)(=O)=O)c2)nc1N1CCN(c2ccccc2)C(=O)C1	binding, competition with immobilised ligand	1 µM	99
c1cnn2ncc(-c3ccnc(N4CCC45COC5)n3)c2c1	binding	1 µM	93
CCCCN(CCCC)C(=O)CN1C[C@H](c2cc(OC)c3c(c2)OCO3)[C@@H](C(=O)O)[C@@H]1CC(C)(C)CCC	cell-free assay, competition with immobilised ligand	1 µM	100
Nc1ncc2c(n1)-c1c([nH]c3ccc(C#CC4CC4)cc13)CCCC2	binding, competition with immobilised ligand	1 µM	83
C=CC(=O)N1CCC(C(=O)NCC(=O)N2CCN(c3nc(-c4cnc(N)nc4C(F)F)nc(N4CCOCC4)n3)CC2)CC1	binding, competition with immobilised ligand	1 µM	100
CNCc1ccccc1-c1csc([C@@H](C)Nc2nc(C)nc3cc(OC)c(OC)cc23)c1	cell-free assay, competition with immobilised ligand	1 µM	99
c1cncc(-c2cccc(Nc3nccc(NC4CCCCC4)n3)c2)c1	binding, competition with immobilised ligand	10 µM	100
Cc1noc([C@H]2C[C@@H](c3ccc(C(F)(F)F)cc3)CN(C(=O)N3CCS(=O)(=O)C3)C2)n1	binding, competition with immobilised ligand	1 µM	81
O=C(NCCCN1CCOCC1)c1ccc(Nc2nccc(-c3cc4ccccc4s3)n2)cc1	binding, competition with immobilised ligand	1 µM	89
Cn1nc(C(=O)NCc2ccc(C(=O)O)cc2)cc1-c1ccc2[nH]ccc2c1	cell-free assay, competition with immobilised ligand	0.1 µM	100
C[C@@H]1CCN(c2nccc(-c3cnn4ncccc34)n2)C1	binding	1 µM	93
